# Bioassay records (PubChem)
# In the library only some 2% were active in any assay of this set; here they are far more common.
# Granule exo inh = blocks lytic granule exocytosis. TALL-104 LAMP-1 surface exposure, flow cytometry; cells stimulated with thapsigargin and PMA. inhibition, % at 10 µM. actives 0.66% (n = 360,000);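 active = inhibition above about 55%, limit read from the data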
# VLA-4 inh = inhibition in a human VLA-4 binding assay; VLA-4 expressing cells, ligand binding flow cytometry; actives 0.2% (n = 330,000); P13612; inhibition, % (about 7 µM as worked out from the volumes in the protocol); AID 2557; in the data active = inhibition above about 50%
# Target sequence (P13612 whole entry, looked up): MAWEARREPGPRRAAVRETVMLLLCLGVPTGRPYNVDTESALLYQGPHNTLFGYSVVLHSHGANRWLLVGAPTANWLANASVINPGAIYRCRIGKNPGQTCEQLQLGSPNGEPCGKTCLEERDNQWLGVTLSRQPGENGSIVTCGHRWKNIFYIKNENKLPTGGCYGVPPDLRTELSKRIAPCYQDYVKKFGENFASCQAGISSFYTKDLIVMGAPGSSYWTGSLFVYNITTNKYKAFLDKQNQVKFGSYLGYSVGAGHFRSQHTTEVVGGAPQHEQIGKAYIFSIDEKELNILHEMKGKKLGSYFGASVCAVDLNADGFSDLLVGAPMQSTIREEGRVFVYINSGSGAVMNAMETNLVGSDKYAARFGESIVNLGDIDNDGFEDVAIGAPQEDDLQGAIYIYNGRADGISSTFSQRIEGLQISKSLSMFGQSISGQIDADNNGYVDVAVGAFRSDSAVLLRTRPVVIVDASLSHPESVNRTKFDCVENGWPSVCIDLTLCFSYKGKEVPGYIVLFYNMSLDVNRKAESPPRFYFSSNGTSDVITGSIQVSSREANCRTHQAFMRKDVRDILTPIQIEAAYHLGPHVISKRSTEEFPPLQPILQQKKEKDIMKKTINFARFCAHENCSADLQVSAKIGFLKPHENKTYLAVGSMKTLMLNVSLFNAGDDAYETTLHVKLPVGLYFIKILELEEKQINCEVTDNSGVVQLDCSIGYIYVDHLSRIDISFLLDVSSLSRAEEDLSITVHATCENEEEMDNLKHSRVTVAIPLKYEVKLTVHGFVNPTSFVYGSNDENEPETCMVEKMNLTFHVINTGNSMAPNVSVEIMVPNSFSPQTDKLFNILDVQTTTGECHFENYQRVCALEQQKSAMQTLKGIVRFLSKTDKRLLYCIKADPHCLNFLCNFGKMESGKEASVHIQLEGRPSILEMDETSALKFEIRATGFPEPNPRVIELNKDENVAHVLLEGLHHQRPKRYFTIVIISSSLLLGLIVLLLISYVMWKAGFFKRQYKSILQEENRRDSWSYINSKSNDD
# DAGLB inh = diacylglycerol lipase beta (human) inhibition | HEK293T DAGLB membrane lysate, EnzChek fluorogenic substrate | inhibition, % at 5.17 µM | actives 0.059% (n = 340,000); in the data active = inhibition above about 34%;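 also: 0% = enzyme with vehicle and 100% = wells lacking enzyme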
# ABCB6 inh MLPCN = blocks the human ABCB6 transporter | K562-ABCB6 porphyrin accumulation, flow cytometry, 1 h; hits give low values | fluorescence ratio to DMSO, % at 10 µM | actives 0.19% (n = 360,000) | AID 602162;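 active = fluorescence ratio to DMSO below 75%, the collection mean minus 3 SD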;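 also: signal is porphyrin accumulated inside mitochondria; 100% equals median channel fluorescence of DMSO control wells; lower ratio means ABCB6 inhibition with less porphyrin fluorescence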
# MT1-MMP act inh = MT1-MMP (human) activation inhibition | AID 651647 | P50281 | actives 0.061% (n = 360,000) | HT1080 RFP-PRO-GFP cells, GFP/RFP ratio fluorescence, overnight; percent of plate control window, DMSO zero | GFP/RFP ratio change, % at 20 µM;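 active = GFP/RFP ratio change of at least 30% with cell ATP level not reduced by more than half and red fluorescence within 50% of control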
#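 Assay system – RFP-PRO-GFP reporter HT1080 cells · Compound dosing – single dose of 20 µM compound, 1% DMSO final · Incubation – overnight compound exposure at 37 °C · Measure – GFP/RFP fluorescence ratio · Benchmarks – DMSO wells and RFP-L50D-GFP cells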
# FGF22 binding = shifts melting point of recombinant human FGF22; Q9HCT0; recombinant FGF22 thermal shift, SYPRO orange fluorescence; percent of sucrose octasulfate shift, DMSO zero; activity (Tm shift, normalised), % at 9.99 µM; actives 1.5% (n = 340,000);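 active = mean Tm shift, scaled 0 neutral to 100 positive control, at about 1.3% or above, every replicate too, limit read from the data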
# Active calls of the source: *; / = not tested or not shown.
SMILES,Granule exo inh,VLA-4 inh,DAGLB inh,ABCB6 inh MLPCN,MT1-MMP act inh,FGF22 binding
CCNC(=O)C[C@@H]1CC[C@H]2[C@@H](COc3ccc(NC(=O)c4cccc(C(F)(F)F)c4)cc3C(=O)N2C)O1,/,/,/,/,/,0.1
COc1ccc(OC)c(-n2c(-c3cnccn3)n[nH]c2=S)c1,0.9,1.8,3.9,99.0,0.0,/
CCCC(=O)Nc1ccc2c(c1)C(=O)N(C)C[C@@H](OC)[C@H](C)CN(Cc1nccs1)[C@H](C)CO2,/,/,/,/,/,0.2
C[C@@H]1CN([C@@H](C)CO)C(=O)Cc2cc(NC(=O)C3CC3)ccc2O[C@@H]1CN(C)Cc1ccc(Oc2ccccc2)cc1,/,/,/,/,/,-0.2
CCn1c(SC)nnc1-c1nn(-c2ccccc2)ccc1=O,0.3,3.0,0.0,85.0,0.6,43.1*
CC(C)OC(=O)CN1C(=O)S/C(=C/c2ccc(N3CCCCC3)o2)C1=O,63.3*,-196.7,-6.6,122.0,-72.8,0.2
C[C@@H]1CN([C@@H](C)CO)C(=O)c2cccc(NS(=O)(=O)c3ccccc3)c2O[C@@H]1CN(C)S(=O)(=O)c1cn(C)cn1,/,/,/,/,/,0.3
COc1cccc(NC(=O)CN2CCN(S(=O)(=O)c3ccc(C(C)C)cc3)CC2)c1,-0.3,13.1,-3.7,100.0,-1.5,/
Cc1cc(Cl)c(S(=O)(=O)NC(C(=O)O)C(C)C)cc1OCC(=O)NC1CCCCC1 (centres undefined),-0.3,-2.1,0.4,89.0,3.9,/
CC(C)N(C(=O)COC(=O)[C@H](C)NC(N)=O)c1ccccc1,-3.8,0.0,-0.3,100.0,-3.8,43.3*
CC(C)c1nnc(SCC(=O)NCc2ccc3c(c2)OCO3)n1C,-0.4,6.2,1.1,91.0,0.1,/
COc1ccc(/C=C(\C#N)C(=O)OCC(=O)NC2CC2)cc1,2.1,7.5,3.0,95.0,-2.8,43.8*
O=C1c2ccccc2/C(=C\c2ccc(Br)nc2)N1c1ccccc1,/,/,/,/,/,43.0*
CN(C(=O)c1ccccc1NC(=O)C(F)(F)F)c1ccccc1,2.0,9.0,0.9,60.0*,9.9,/
CC1(C)OC(=O)C=C[C@]2(C)[C@H]3CC[C@@]4(C)[C@H](c5ccoc5)OC(=O)[C@H]5O[C@]54[C@]3(C)C(=O)C[C@@H]12,-1.9,10.1,-1.9,99.0,-6.6,16.6*
COc1ccccc1C(=O)Nc1ccc(NC(=O)c2ccco2)cn1,9.6,-5.6,-1.4,92.0,3.4,0.3
O=c1cnnc(N/N=C/c2c[nH]c3ccccc23)[nH]1,-0.1,20.0,0.6,100.0,-4.9,43.0*
NNC(=O)c1cncn1-c1ccc(F)cc1,-2.8,8.4,0.0,94.0,0.8,43.6*
COC(=O)CSc1nccc(C)n1,0.7,8.6,-1.0,105.0,0.5,43.6*
COc1ccccc1CNC(=O)c1c(N)n(CCCN2CCOCC2)c2nc3ccccc3nc12,71.5*,/,1.5,108.0,-3.3,/
C[C@H]1CN([C@@H](C)CO)C(=O)c2cc(NC(=O)CCCN(C)C)ccc2O[C@@H]1CN(C)C(=O)Nc1ccccc1,/,/,/,/,/,-0.1
COc1ccc(C)cc1NC(=O)CNC(c1ccccc1)c1ccc(C)cc1 (centres undefined),17.4,-1.9,-9.4,101.0,-7.1,-0.2
CC(C)(C)OC(=O)C[C@@H]1C/C=C\C[C@@H](CC(=O)N(CCO)Cc2ccccc2)C(=O)NC[C@H](c2ccccc2)OC1=O,76.0*,-2.5,-1.9,91.0,-16.8,0.1
CC(C)NC(=O)N[C@H]1CC[C@@H](CC(=O)O)O[C@H]1CO,/,/,/,/,/,0.8
COc1ccc(/C=C2\SC(=S)N(CCCC(=O)NC34CC5CC(CC(O)(C5)C3)C4)C2=O)cc1,/,/,/,/,/,0.2
SMILES,Granule exo inh,VLA-4 inh,DAGLB inh,ABCB6 inh MLPCN,MT1-MMP act inh,FGF22 binding
COc1cc(/C=N/NC(=O)Cc2ccccc2)ccc1Oc1ccc([N+](=O)[O-])cc1[N+](=O)[O-],-1.7,0.4,0.1,97.0,1.8,42.3
Cc1noc(C)c1NC(=O)Nc1ccc2c(c1)C(=O)N([C@H](C)CO)C[C@H](C)[C@@H](CN(C)Cc1ccc(C(=O)O)cc1)OCCCC[C@@H](C)O2,/,/,/,/,/,0.0
COc1ccc(S(=O)(=O)Nc2cccc(-c3ccc4nncn4n3)c2)cc1,-2.0,2.0,-0.2,97.0,-2.7,0.2
C=CCSc1ncc(C(=O)OCC)c(N)n1,3.3,2.0,-8.3,100.0,5.5,43.2*
CC1CCC(C(C)C)C(OC(=O)C[n+]2cc(-c3ccc(Cl)cc3)n3c2CCC3)C1 (centres undefined),64.2*,2.7,3.9,93.0,-7.1,-0.2
CCNC(=O)[C@@H]1[C@@H](CO)[C@@H]2Cn3c(ccc(-c4cccc(F)c4)c3=O)[C@@H]2N1Cc1cc(F)ccc1F,/,/,/,/,/,0.0
O=C(C[C@@H]1C[C@H]2c3cc(NC(=O)CC4CC4)ccc3O[C@H]2[C@H](CO)O1)NCc1cccc(F)c1,/,/,/,/,/,-0.1
O=C(NC(=S)Nc1ccc(CN2CCOCC2)cc1)c1ccco1,0.5,-2.0,-5.1,99.0,1.7,0.0
Cc1ccccc1-c1nnc(-c2ccccc2C)o1,-0.4,-2.3,-15.8,94.0,0.3,/
Cc1noc(C)c1NC(=O)Nc1ccc2c(c1)C(=O)N([C@@H](C)CO)C[C@H](C)[C@@H](CN(C)Cc1ccccc1)O2,/,/,/,/,/,-0.6
O=C(NCCO)C(=O)c1c(-c2ccc(Cl)cc2)cc2ccccn12,-1.2,23.6,1.3,103.0,-3.8,43.8*
O=C(COC(=O)c1ccc(S(=O)(=O)Nc2ccccc2)cc1)NCCC1=CCCCC1,3.0,15.2,0.6,98.0,0.1,43.6*
COc1ccc(CNC(=O)/C(C)=C\C(=O)O)cc1,3.3,7.9,0.2,103.0,-1.1,43.4*
CC(C)N(Cc1ccccc1)C(=S)Nc1ccc(F)cc1,-5.7,4.5,-0.5,98.0,5.2,43.3*
O=C(C[C@H]1C=C[C@@H](NC(=O)c2ccncc2)[C@H](CO)O1)NCC1CCCCC1,/,/,/,/,/,0.1
CCOC(=O)C1=C(CS(=O)(=O)c2ccccc2)NC(=O)NC1c1cccc(OC)c1 (centres undefined),-4.9,-6.8,1.9,99.0,3.2,43.9*
CC(C)(Cc1cccc(CC(C)(C)C(=O)O)c1)C(=O)O,-4.4,3.6,3.4,105.0,0.3,17.3*
O=C(CN(C(=O)c1csnn1)c1ccc(Cl)cc1)NC1CCCC1,-5.7,-5.2,0.9,99.0,-1.9,0.0
Cn1cnc(S(=O)(=O)N2CC[C@H]3[C@H](CO)Nc4ccc(-c5ccccc5F)cc4[C@H]32)c1,/,/,/,/,/,0.0
Cc1ccc(C(=O)c2cc(C)sc2N)cc1,1.6,4.5,-2.6,100.0,1.0,42.9*
